Molecules are shown by their SMILES. Calls of active or inactive are those of the source. No cut-off for these calls is given here. Square brackets hold non-standard residues; d marks the D form. Peptide text beside a SMILES is read from it. Phe(4-NO2) = N[C@@H](Cc1ccc([N+](=O)[O-])cc1)C(=O)O; Phe(4-N3) = [N-]=[N+]=Nc1ccc(C[C@H](N)C(=O)O)cc1; Phe(4-N2+) = N#[N+]c1ccc(C[C@H](N)C(=O)O)cc1; Sar = CNCC(=O)O

The species named for test [1] is Oryctolagus cuniculus. Description: Inactivation of angiotensin 2 receptor in albino New Zealand rabbit aorta assessed as relaxation of angiotensin-induced contraction at 0.4 uM treated for 180 mins followed by UV light exposed for 10 mins relative to control in presence of noradrenaline. The format is tissue-based. Details: scale not given: the % may be the effect or the level left. A digest of the protocol:
(§1)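 Strips in Krebs at 37 °C (95% O2/5% CO2, 2.0 g tension) received AT 0.2 μM at 60 and 120 min. The control agonist was noradrenaline for aorta and serotonin for stomach. At 180 min, peptide plus (4'amino)Phe 0.6 mM was added; after 5 min at maximal contraction, strips were UV-irradiated (365 nm black light) for 10 min and washed. AT response at 280 min was expressed as % of nonirradiated references. At least seven experiments; mean ± SE.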

The species named for test [2] is Oryctolagus cuniculus. Kind of test: Binding affinity to angiotensin 2 receptor in albino New Zealand rabbit aorta relative to [Sar1]AT in absence of UV light.
The species entered for test [3] is Oryctolagus cuniculus. Kind of test: Agonist activity at angiotensin 2 receptor in albino New Zealand rabbit aorta in absence of UV light. The format is tissue-based. A digest of the protocol: (§2)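 Rabbit aortic strips were suspended in Krebs solution at 37 °C, gassed with 95% O2/5% CO2, at 2.0 g tension, and equilibrated 60–90 min with bath changes every 10–15 min. Isometric contraction was recorded by force transducer in the dark. PD2 is the −log agonist concentration giving half-maximal contraction. pA2 is the −log antagonist concentration reducing a double agonist dose to a single-dose response. αE is intrinsic activity.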

The species entered for test [4] is Oryctolagus cuniculus. Description: Intrinsic activity at angiotensin 2 receptor in albino New Zealand rabbit aorta in absence of UV light. The format is tissue-based. A digest of the protocol:
as §2

Test [5] deals with T1, Angiotensin II receptor (Rattus norvegicus) (UniProt P29089+P25095+P35351). Kind of test: Inactivation of angiotensin 2 receptor in Wistar rat aorta assessed as relaxation of angiotensin-induced contraction at 0.1 uM treated for 180 mins followed by UV light exposed for 10 mins relative to control in presence of noradrenaline. The method, boiled down: as §1
The species named for test [6] is Oryctolagus cuniculus. Description: Inactivation of angiotensin 2 receptor in albino New Zealand rabbit aorta assessed as relaxation of angiotensin-induced contraction at 0.4 uM treated for 180 mins followed by UV light exposed for 10 mins relative to control in presence of [Leu8]-AT. The format is tissue-based. Also on record: scale not given: the % may be the effect or the level left. The method, boiled down:
(§3)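 Protection protocol: aortic strips in Krebs at 37 °C were given AT 0.2 μM at 60 and 120 min, then preincubated 15 min with [Leu8]AT 5 μM (final) before the photolabel plus (4'amino)Phe 0.6 mM. After 5 min at maximal contraction, strips were UV-irradiated 10 min and washed only after photolysis. Residual AT response at 280 min was expressed as % of nonirradiated, identically incubated references.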

Test [7] is filed under the species Oryctolagus cuniculus. Description: Inactivation of angiotensin 2 receptor in albino New Zealand rabbit aorta assessed as relaxation of angiotensin-induced contraction at 5 uM treated for 180 mins followed by UV light exposed for 10 mins relative to control in presence of [Leu8]-AT. The class given is tissue-based. Details: scale not given: the % may be the effect or the level left. The method, boiled down:
as §3

For test [8], the species on record is Oryctolagus cuniculus. Description: Inactivation of angiotensin 2 receptor in albino New Zealand rabbit aorta assessed as relaxation of angiotensin-induced contraction at 5 uM treated for 180 mins followed by UV light exposed for 10 mins relative to control in presence of noradrenaline. The format is tissue-based. Also on record: scale not given: the % may be the effect or the level left. The method, boiled down: as §1

The species named for test [9] is Oryctolagus cuniculus. Kind of test: Inactivation of angiotensin 2 receptor in albino New Zealand rabbit aorta assessed as relaxation of angiotensin-induced contraction at 0.2 uM treated for 180 mins followed by UV light exposed for 10 mins relative to control in presence of noradrenaline. The format is tissue-based. Details: scale not given: the % may be the effect or the level left. The method, boiled down:
as §1

For test [10], the species on record is Oryctolagus cuniculus. Description: Inactivation of angiotensin 2 receptor in albino New Zealand rabbit aorta assessed as relaxation of angiotensin-induced contraction at 0.2 uM treated for 180 mins followed by UV light exposed for 10 mins relative to control in presence of [Leu8]-AT. Also on record: scale not given: the % may be the effect or the level left. The format is tissue-based. The method, boiled down: as §3

The species entered for test [11] is Oryctolagus cuniculus. Description: Inactivation of angiotensin 2 receptor in albino New Zealand rabbit aorta assessed as relaxation of angiotensin-induced contraction at 10 uM treated for 180 mins followed by UV light exposed for 10 mins relative to control in presence of noradrenaline. The class given is tissue-based. Details: scale not given: the % may be the effect or the level left. A digest of the protocol:
as §1

Test [12] is filed under the species Oryctolagus cuniculus. Description: Inactivation of angiotensin 2 receptor in albino New Zealand rabbit aorta assessed as relaxation of angiotensin-induced contraction at 10 uM treated for 180 mins followed by UV light exposed for 10 mins relative to control in presence of [Leu8]-AT. The class given is tissue-based. Also on record: scale not given: the % may be the effect or the level left. The method, boiled down:
as §3

Test [13] in a line: Antagonist activity at angiotensin 2 receptor in albino New Zealand rabbit aorta in absence of UV light. The class given is tissue-based, Oryctolagus cuniculus. The method, boiled down:
as §2

For test [14], the target named is T1, Angiotensin II receptor (Rattus norvegicus). Kind of test: Inactivation of angiotensin 2 receptor in Wistar rat stomach assessed as relaxation of angiotensin-induced contraction at 1 uM treated for 180 mins followed by UV light exposed for 10 mins relative to control in presence of serotonin. A digest of the protocol: as §1

For `CNCC(=O)N[C@@H](CCCNC(=N)N)C(=O)N[C@H](C(=O)N[C@@H](Cc1ccc(O)cc1)C(=O)N[C@H](C(=O)N[C@@H](Cc1cnc[nH]1)C(=O)N1CCC[C@H]1C(=O)N[C@@H](Cc1ccc(N=[N+]=[N-])cc1)C(=O)O)C(C)C)C(C)C`, the values for the Activity in the test listed under Oryctolagus cuniculus [1] and in the test listed under Oryctolagus cuniculus [6] were 100% and 103%, respectively. In the test filed under Oryctolagus cuniculus [2], this molecule had an RBA of 31%. Also, the pD2 in the test listed under Oryctolagus cuniculus [3] was found to be 8.72. This molecule also gave an Intrinsic activity in the test filed under Oryctolagus cuniculus [4] of 1. For the same molecule, in test [5], the inhibition result is “Active”.
As to `CNCC(=O)N[C@@H](CCCNC(=N)N)C(=O)N[C@H](C(=O)N[C@@H](Cc1ccc(O)cc1)C(=O)N[C@H](C(=O)N[C@@H](Cc1cnc[nH]1)C(=O)N1CCC[C@H]1C(=O)N[C@@H](Cc1ccc([N+]#N)cc1)C(=O)O)C(C)C)C(C)C`, the figures for the Activity in the test listed under Oryctolagus cuniculus [7] and in the test filed under Oryctolagus cuniculus [8] were 72% and 78%, respectively. Further, the RBA in the test listed under Oryctolagus cuniculus [2] was 13%. This molecule also registered a pD2 in the test listed under Oryctolagus cuniculus [3] of 8.33. In the test listed under Oryctolagus cuniculus [4], this molecule displayed an Intrinsic activity of 1.
Regarding `CNCC(=O)N[C@@H](CCCNC(=N)N)C(=O)N[C@H](C(=O)N[C@@H](Cc1ccc(O)cc1)C(=O)N[C@H](C(=O)N[C@@H](Cc1cnc[nH]1)C(=O)N1CCC[C@H]1C(=O)N[C@@H](Cc1ccc([N+](=O)[O-])cc1)C(=O)O)C(C)C)C(C)C`, the Activity in the test listed under Oryctolagus cuniculus [1] is 95%. In the test listed under Oryctolagus cuniculus [2], this molecule gave an RBA of 69%. The molecule also returned a pD2 in the test filed under Oryctolagus cuniculus [3] of 9.07. Also, the Intrinsic activity in the test filed under Oryctolagus cuniculus [4] was 0.46.
Turning to `CNCC(=O)N[C@@H](CCCNC(=N)N)C(=O)N[C@H](C(=O)N[C@@H](Cc1ccc(O)cc1)C(=O)N[C@H](C(=O)N[C@@H](Cc1cnc[nH]1)C(=O)N1CCC[C@H]1C(=O)N[C@@H](Cc1ccccc1)C(=O)O)C(C)C)C(C)C` (H-[Sar]RVYVHPF-OH), the pD2 in the test listed under Oryctolagus cuniculus [3] was 9.23. The same molecule showed an Intrinsic activity in the test filed under Oryctolagus cuniculus [4] of 1. The Activity in the test listed under Oryctolagus cuniculus [9] and in the test listed under Oryctolagus cuniculus [10] was 100% in each case.
`CNCC(=O)N[C@@H](CCCNC(=N)N)C(=O)N[C@H](C(=O)N[C@@H](Cc1ccc([N+]#N)cc1)C(=O)N[C@H](C(=O)N[C@@H](Cc1cnc[nH]1)C(=O)N1CCC[C@H]1C(=O)N[C@@H](Cc1ccccc1)C(=O)O)C(C)C)C(C)C` (H-[Sar]RV[Phe(4-N2+)]VHPF-OH): in the test listed under Oryctolagus cuniculus [2], the RBA was 0.66%. In the test listed under Oryctolagus cuniculus [3], this molecule returned a pD2 of 7.05. Further, the Intrinsic activity in the test listed under Oryctolagus cuniculus [4] is 1.
Turning to `CNCC(=O)N[C@@H](CCCNC(=N)N)C(=O)N[C@H](C(=O)N[C@@H](Cc1ccc([N+]#N)cc1)C(=O)N[C@H](C(=O)N[C@@H](Cc1cnc[nH]1)C(=O)N1CCC[C@H]1C(=O)N[C@@H](Cc1ccc([N+]#N)cc1)C(=O)O)C(C)C)C(C)C` (H-[Sar]RV[Phe(4-N2+)]VHP[Phe(4-N2+)]-OH), the RBA in the test listed under Oryctolagus cuniculus [2] was 1.3%. For the same molecule, in the test filed under Oryctolagus cuniculus [3], the pD2 is 7.36. The molecule also came in with an Intrinsic activity in the test filed under Oryctolagus cuniculus [4] of 1.
For `CNCC(=O)N[C@@H](CCCNC(=N)N)C(=O)N[C@H](C(=O)N[C@@H](Cc1ccc(N=[N+]=[N-])cc1)C(=O)N[C@H](C(=O)N[C@@H](Cc1cnc[nH]1)C(=O)N1CCC[C@H]1C(=O)N[C@@H](Cc1ccccc1)C(=O)O)C(C)C)C(C)C` (H-[Sar]RV[Phe(4-N3)]VHPF-OH), the values for the Activity in the test filed under Oryctolagus cuniculus [7] and in the test listed under Oryctolagus cuniculus [8] were 64% and 98%, respectively. Besides, in the test filed under Oryctolagus cuniculus [2], the RBA was determined as 0.26%. In the test listed under Oryctolagus cuniculus [3], this molecule had a pD2 of 6.65. The Intrinsic activity in the test filed under Oryctolagus cuniculus [4] came to 0.75.
On to `CNCC(=O)N[C@@H](CCCNC(=N)N)C(=O)N[C@H](C(=O)N[C@@H](Cc1ccc(N=[N+]=[N-])cc1)C(=O)N[C@H](C(=O)N[C@@H](Cc1cnc[nH]1)C(=O)N1CCC[C@H]1C(=O)N[C@@H](Cc1ccc(N=[N+]=[N-])cc1)C(=O)O)C(C)C)C(C)C` (H-[Sar]RV[Phe(4-N3)]VHP[Phe(4-N3)]-OH), for which, in the test filed under Oryctolagus cuniculus [2], the RBA turned out to be 0.07%. In the test listed under Oryctolagus cuniculus [3], this molecule returned a pD2 of 6.12. In addition, the figures for the Activity in the test filed under Oryctolagus cuniculus [11] and in the test listed under Oryctolagus cuniculus [12] were 100% and 92%, respectively. The molecule also registered an Intrinsic activity in the test filed under Oryctolagus cuniculus [4] of 0.8.
What is called pA2 is a measure of antagonist potency on a negative log scale. On to `CNCC(=O)N[C@@H](CCCNC(=N)N)C(=O)N[C@H](C(=O)N[C@@H](Cc1ccc([N+](=O)[O-])cc1)C(=O)N[C@H](C(=O)N[C@@H](Cc1cnc[nH]1)C(=O)N1CCC[C@H]1C(=O)N[C@@H](Cc1ccccc1)C(=O)O)C(C)C)C(C)C` (H-[Sar]RV[Phe(4-NO2)]VHPF-OH), for which the pA2 in test [13] is listed as < 5. In the test filed under Oryctolagus cuniculus [2], this molecule gave an RBA of 0%. Moreover, the pD2 in the test listed under Oryctolagus cuniculus [3] was < 5. In addition, the Activity in the test filed under Oryctolagus cuniculus [11] came out at 105%; in the test listed under Oryctolagus cuniculus [12] it was 102%. In the test filed under Oryctolagus cuniculus [4], the Intrinsic activity was 0. The inhibition entry in test [14] was “inactive”.
In the test listed under Oryctolagus cuniculus [2], `CNCC(=O)N[C@@H](CCCNC(=N)N)C(=O)N[C@H](C(=O)N[C@@H](Cc1ccc([N+](=O)[O-])cc1)C(=O)N[C@H](C(=O)N[C@@H](Cc1cnc[nH]1)C(=O)N1CCC[C@H]1C(=O)N[C@@H](Cc1ccc([N+](=O)[O-])cc1)C(=O)O)C(C)C)C(C)C` (H-[Sar]RV[Phe(4-NO2)]VHP[Phe(4-NO2)]-OH) showed an RBA of 0.06%. In the test listed under Oryctolagus cuniculus [3], this molecule returned a pD2 of 6.02. The Activity in the test listed under Oryctolagus cuniculus [11] was 99%. Further, in the test filed under Oryctolagus cuniculus [4], the Intrinsic activity turned out to be 0.5.
